How the values were obtained:
[1] = biological target: Carbonic anhydrase 1 (Homo sapiens, UniProt P00915); test: Inhibition of human CA1 preincubated for 15 mins by stopped-flow CO2 hydration kinetic assay based Cheng-Prusoff equation analysis
[2] = biological target: Carbonic anhydrase 2 (Homo sapiens, UniProt P00918); test: Inhibition of human CA2 preincubated for 15 mins by stopped-flow CO2 hydration kinetic assay based Cheng-Prusoff equation analysis
[3] = biological target: Carbonic anhydrase 4 (Homo sapiens, UniProt P22748); test: Inhibition of human CA4 preincubated for 15 mins by stopped-flow CO2 hydration kinetic assay based Cheng-Prusoff equation analysis
[4] = biological target: Carbonic anhydrase 12 (Homo sapiens, UniProt O43570); test: Inhibition of human CA12 preincubated for 15 mins by stopped-flow CO2 hydration kinetic assay based Cheng-Prusoff equation analysis
[5] = test system: Oryctolagus cuniculus; test: (§1) Suppression of hypertonic saline solution-induced increase in intraocular pressure in New Zealand rabbit model of glaucoma assessed as reduction in intraocular pressure dosed as 1% eye drops formulation via direct instillation into eye conjunctive pocket measured after 30 mins post dose relative to untreated control; format: functional
[6] = test system: Oryctolagus cuniculus; test: as §1, with “60” for “30”; format: functional
[7] = test system: Oryctolagus cuniculus; test: as §1, with “120” for “30”; format: functional
[8] = test system: Oryctolagus cuniculus; test: as §1, with “240” for “30”; format: functional
[9] = species on record: Homo sapiens; test: Selectivity index, ratio of Ki for inhibition of human CA1 to Ki for inhibition of human CA2
Outline: (§2)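 Ratio of Ki values. Each Ki came from stopped-flow CA-catalysed CO2 hydration with recombinant in-house hCA isoforms, phenol red 0.2 mM read at 557 nm, 20 mM Hepes pH 7.5, 20 mM Na2SO4, and CO2 1.7–17 mM. Inhibitor and enzyme were preincubated 15 min at room temperature. Initial rates, less the uncatalysed rate, were fit by nonlinear least squares with Cheng–Prusoff. Mean of ≥3 determinations.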

[10] = species on record: Homo sapiens; test: Selectivity index, ratio of Ki for inhibition of human CA1 to Ki for inhibition of human CA4; outline: as §2
[11] = species on record: Homo sapiens; test: Selectivity index, ratio of Ki for inhibition of human CA2 to Ki for inhibition of human CA4; outline: as §2
[12] = species on record: Homo sapiens; test: Selectivity index, ratio of Ki for inhibition of human CA1 to Ki for inhibition of human CA12; outline: as §2
[13] = species on record: Homo sapiens; test: Selectivity index, ratio of Ki for inhibition of human CA2 to Ki for inhibition of human CA12; outline: as §2
[14] = species on record: Homo sapiens; test: Selectivity index, ratio of Ki for inhibition of human CA4 to Ki for inhibition of human CA12; outline: as §2

Chain of Carbonic anhydrase 1 (P00915 whole entry): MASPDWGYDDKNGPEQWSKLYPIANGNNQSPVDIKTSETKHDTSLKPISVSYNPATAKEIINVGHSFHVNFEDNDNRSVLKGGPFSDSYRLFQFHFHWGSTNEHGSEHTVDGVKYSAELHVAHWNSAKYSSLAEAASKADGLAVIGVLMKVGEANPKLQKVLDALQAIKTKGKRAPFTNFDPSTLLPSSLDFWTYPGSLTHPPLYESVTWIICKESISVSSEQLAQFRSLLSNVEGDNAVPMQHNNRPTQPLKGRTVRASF
Chain of Carbonic anhydrase 4 (P22748 whole entry): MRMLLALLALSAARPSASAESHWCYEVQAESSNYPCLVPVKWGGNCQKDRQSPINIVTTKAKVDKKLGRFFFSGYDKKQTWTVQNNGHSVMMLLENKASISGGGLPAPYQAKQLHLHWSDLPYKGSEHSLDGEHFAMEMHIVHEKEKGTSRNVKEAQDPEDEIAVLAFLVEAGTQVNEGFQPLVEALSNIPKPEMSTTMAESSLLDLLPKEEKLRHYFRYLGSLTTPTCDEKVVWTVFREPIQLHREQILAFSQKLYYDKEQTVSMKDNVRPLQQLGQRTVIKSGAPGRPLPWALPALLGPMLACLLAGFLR
Chain of Carbonic anhydrase 12 (O43570 whole entry): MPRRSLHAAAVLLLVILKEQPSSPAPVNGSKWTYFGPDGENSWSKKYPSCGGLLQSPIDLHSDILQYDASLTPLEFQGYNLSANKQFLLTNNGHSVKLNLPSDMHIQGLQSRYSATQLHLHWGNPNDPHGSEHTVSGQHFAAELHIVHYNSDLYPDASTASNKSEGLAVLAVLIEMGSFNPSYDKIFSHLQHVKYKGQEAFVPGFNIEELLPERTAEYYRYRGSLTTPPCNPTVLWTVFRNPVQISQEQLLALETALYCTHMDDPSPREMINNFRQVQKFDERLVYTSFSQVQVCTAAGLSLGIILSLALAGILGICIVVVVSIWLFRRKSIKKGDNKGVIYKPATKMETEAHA

NS(=O)(=O)c1ccc(CCN(Cc2ccc(F)cc2)C(=O)CN(CCC(=O)O)CCc2ccccc2)cc1
Ki [1]: 0.0958 µM
Ki [2]: 0.0235 µM
Ki [3]: 0.419 µM
Ki [4]: 0.0088 µM
Activity [5]: 1.3 mmHg
Activity [6]: 4.8 mmHg
Activity [7]: 3.2 mmHg
Activity [8]: 2.4 mmHg
Ratio Ki [9]: 4.1
Ratio Ki [10]: 0.2
Ratio Ki [11]: 0.06
Ratio Ki [12]: 10.9
Ratio Ki [13]: 2.7
Ratio Ki [14]: 47.6

CCN[C@H]1C[C@H](C)S(=O)(=O)c2sc(S(N)(=O)=O)cc21.Cl [DORZOLAMIDE HYDROCHLORIDE]
Activity [5]: 1 mmHg
Activity [6]: 5.4 mmHg
Activity [7]: 2.8 mmHg
Activity [8]: 3 mmHg

N#CCCN(CCc1ccccc1)CC(=O)N(CCC#N)CCc1ccc(S(N)(=O)=O)cc1
Ki [1]: 0.0616 µM
Ki [2]: 0.0007 µM
Ki [3]: 0.727 µM
Ki [4]: 0.0089 µM
Activity [5]: 1 mmHg
Activity [6]: 3 mmHg
Activity [7]: 0.3 mmHg
Ratio Ki [9]: 88
Ratio Ki [10]: 0.08
Ratio Ki [11]: 0.001
Ratio Ki [12]: 6.9
Ratio Ki [13]: 0.08
Ratio Ki [14]: 81.6

NS(=O)(=O)c1ccc(CCN(Cc2ccccc2)C(=O)CCN(Cc2ccccc2)Cc2ccccc2)cc1
Ki [1]: 0.692 µM
Ki [2]: 0.559 µM
Ki [3]: 4.64 µM
Ki [4]: 0.303 µM
Ratio Ki [9]: 1.2
Ratio Ki [10]: 0.2
Ratio Ki [11]: 0.1
Ratio Ki [12]: 2.3
Ratio Ki [13]: 1.8
Ratio Ki [14]: 15.3

CCN(CC(=O)N(CCc1ccc(S(N)(=O)=O)cc1)Cc1ccccc1)Cc1ccccc1
Ki [1]: 4.21 µM
Ki [2]: 0.392 µM
Ki [3]: > 10 µM
Ki [4]: 0.0826 µM
Ratio Ki [9]: 10.7
Ratio Ki [10]: < 0.4
Ratio Ki [11]: < 0.04
Ratio Ki [12]: 51
Ratio Ki [13]: 4.7
Ratio Ki [14]: > 121

N#CCCN(CCc1ccccc1)CC(=O)N(CCc1ccc(S(N)(=O)=O)cc1)Cc1ccco1
Ki [1]: 0.301 µM
Ki [2]: 0.0732 µM
Ki [3]: 0.457 µM
Ki [4]: 0.0087 µM
Ratio Ki [9]: 4.1
Ratio Ki [10]: 0.7
Ratio Ki [11]: 0.2
Ratio Ki [12]: 34.6
Ratio Ki [13]: 8.4
Ratio Ki [14]: 52.6

NCCCN(CCc1ccccc1)CC(=O)N(CCc1ccc(S(N)(=O)=O)cc1)Cc1ccc(F)cc1
Ki [1]: 0.451 µM
Ki [2]: 0.0304 µM
Ki [3]: 0.365 µM
Ki [4]: 0.0006 µM
Ratio Ki [9]: 14.9
Ratio Ki [10]: 1.2
Ratio Ki [11]: 0.08
Ratio Ki [12]: 752
Ratio Ki [13]: 50.7
Ratio Ki [14]: 609

CCCCCCN(CCCCCC)CC(=O)N(CCC(=O)O)CCc1ccc(S(N)(=O)=O)cc1
Ki [1]: 0.286 µM
Ki [2]: 0.586 µM
Ki [3]: 0.0458 µM
Ki [4]: 0.0099 µM
Ratio Ki [9]: 0.5
Ratio Ki [10]: 6.2
Ratio Ki [11]: 12.8
Ratio Ki [12]: 28.8
Ratio Ki [13]: 59.2
Ratio Ki [14]: 4.6

CCCCCCN(CCCCCC)CCC(=O)N(CCc1ccccc1)CCc1ccc(S(N)(=O)=O)cc1
Ki [1]: 0.518 µM
Ki [2]: 0.781 µM
Ki [3]: 3.41 µM
Ki [4]: 0.0625 µM
Ratio Ki [9]: 0.7
Ratio Ki [10]: 0.2
Ratio Ki [11]: 0.2
Ratio Ki [12]: 8.3
Ratio Ki [13]: 12.5
Ratio Ki [14]: 54.6

CCCCCCCC/C=C\CCCCCCCCNC(=O)CCN(CCc1ccccc1)CC(=O)N(CCc1ccc(S(N)(=O)=O)cc1)Cc1ccco1
Ki [1]: 0.738 µM
Ki [2]: 0.132 µM
Ki [3]: 1.81 µM
Ki [4]: 0.0055 µM
Ratio Ki [9]: 5.6
Ratio Ki [10]: 0.4
Ratio Ki [11]: 0.07
Ratio Ki [12]: 134
Ratio Ki [13]: 24
Ratio Ki [14]: 329

CCCCCCN(CCCCCC)CC(=O)N(CCCN)CCc1ccc(S(N)(=O)=O)cc1
Ki [1]: 0.436 µM
Ki [2]: 2.92 µM
Ki [3]: 0.914 µM
Ki [4]: 0.0325 µM
Ratio Ki [9]: 0.2
Ratio Ki [10]: 0.5
Ratio Ki [11]: 3.2
Ratio Ki [12]: 13.4
Ratio Ki [13]: 90
Ratio Ki [14]: 28.1

NS(=O)(=O)c1ccc(CCN(CCc2ccccc2)C(=O)CN(CCC(=O)O)CCc2ccccc2)cc1
Ki [1]: 0.203 µM
Ki [2]: 0.072 µM
Ki [3]: 2.33 µM
Ki [4]: 0.0297 µM
Ratio Ki [9]: 2.8
Ratio Ki [10]: 0.09
Ratio Ki [11]: 0.03
Ratio Ki [12]: 6.9
Ratio Ki [13]: 2.4
Ratio Ki [14]: 78.5

NS(=O)(=O)c1ccc(CCN(Cc2ccco2)C(=O)CN(CCC(=O)O)CCc2ccccc2)cc1
Ki [1]: 0.0795 µM
Ki [2]: 0.0024 µM
Ki [3]: 0.335 µM
Ki [4]: 0.0071 µM
Activity [6]: 3.3 mmHg
Activity [7]: 1 mmHg
Activity [8]: 1.2 mmHg
Ratio Ki [9]: 33.1
Ratio Ki [10]: 0.2
Ratio Ki [11]: 0.007
Ratio Ki [12]: 11.2
Ratio Ki [13]: 0.3
Ratio Ki [14]: 47.3
